Reference: ChEMBL document CHEMBL1136633, “Synthesis and thrombolytic activity of fibrinogen fragment related cyclopeptides” (Bioorg Med Chem Lett, 2003)
Where a SMILES comes first, the peptide text is derived from it.

Columns and labels:
[1] = In vitro stability to pepsin promoting hydrolysis after 64h incubation time; format: ADME; settings: read-out: Degradation
How it was run: (§1)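 Test compound (10 mg) dissolved in 1 mL phosphate buffer pH 8, then 0.5 mg pepsin or trypsin added. Mixture held at 37 °C. Remaining compound was measured hourly by HPLC using 25% CH₃OH in water with 0.1% CF₃COOH, and percent degradation was derived.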

[2] = In vitro stability to trypsin promoting hydrolysis after 64h incubation time; format: ADME; settings: read-out: Degradation; how it was run: as §1
[3] = In vitro stability to trypsin promoting hydrolysis after 84 hr incubation time; format: ADME; settings: read-out: Degradation; how it was run: as §1
[4] = In vitro stability to pepsin promoting hydrolysis after 84 hr incubation time; format: ADME; settings: read-out: Degradation; how it was run: as §1
Rattus norvegicus [5] = test: In vivo thrombolytic activity at a dose of 5.0 mg in male rat; format: functional
How it was run: (§2)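 Rat arterial-venous shunt. Arterial blood (1.0 mL) from the right carotid was collected onto a stainless steel helix for 15 min to form a thrombus, which was weighed. The helix was placed in a heparin-filled (50 IU/mL in NS) polyethylene shunt to the left jugular vein. Heparin was injected, then compound. Blood circulated 90 min and the helix was reweighed. Readout was thrombus mass reduction; N=8, NS vehicle, ANOVA.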

[6] = In vitro stability to trypsin promoting hydrolysis after 2 hr incubation time; format: ADME; settings: read-out: Degradation; how it was run: as §1
[7] = In vitro stability to pepsin promoting hydrolysis after 1 hr incubation time; format: ADME; settings: read-out: Degradation; how it was run: as §1
[8] = In vitro stability to pepsin promoting hydrolysis after 2 hr incubation time; format: ADME; settings: read-out: Degradation; how it was run: as §1
[9] = In vitro stability to trypsin promoting hydrolysis after 1 hr incubation time; format: ADME; settings: read-out: Degradation; how it was run: as §1
[10] = In vitro stability to trypsin promoting hydrolysis after 8 hr incubation time; format: ADME; settings: read-out: Degradation; how it was run: as §1
[11] = In vitro stability to pepsin promoting hydrolysis after 8 hr incubation time; format: ADME; settings: read-out: Degradation; how it was run: as §1
Rattus norvegicus [12] = test: In vivo thrombolytic activity at a dose of 20.0 mg in male rat; format: functional; how it was run: as §2
Rattus norvegicus [13] = test: In vivo thrombolytic activity at a dose of 10.0 mg in male rat; format: functional; how it was run: as §2

Structure (SMILES)	metabolised at 64 h [1] [%]	metabolised at 64 h [2] [%]	metabolised at 84 h [3] [%]	metabolised at 84 h [4] [%]	metabolised at 2 h [6] [%]	metabolised at 1 h [7] [%]	metabolised at 2 h [8] [%]	metabolised at 1 h [9] [%]	metabolised at 8 h [10] [%]	metabolised at 8 h [11] [%]	Activity (Rattus norvegicus [5]) [mg]	other results
C[C@@H]1NC(=O)[C@@H](CCCN=C(N)N)NC(=O)[C@@H]2CCCN2C(=O)[C@H](C)NC(=O)[C@@H](CCCCN)NC1=O											10.62	
C[C@H](N)C(=O)N[C@@H](CCCN=C(N)N)C(=O)N1CCC[C@H]1C(=O)N[C@@H](C)C(=O)N[C@@H](CCCCN)C(=O)O (H-ARPAK-OH)					95	10	50	79	99	98	6.07	
C[C@@H]1NC(=O)[C@@H](CCCCN)NC(=O)[C@H](CCCCN)NC(=O)[C@@H](CCCN=C(N)N)NC(=O)[C@@H]2CCCN2C1=O											6.13	
C[C@@H]1NC(=O)[C@H](CCCCN)NC(=O)CNC(=O)[C@H](CCCN=C(N)N)NC(=O)[C@@H]2CCCN2C1=O	0	0	20	10								
C[C@H](NC(=O)[C@@H]1CCCN1C(=O)[C@H](CCCN=C(N)N)NC(=O)[C@@H](N)CCC(N)=O)C(=O)N[C@@H](CCCCN)C(=O)O (H-QRPAK-OH)					72	45	78	20	95	92	7.02	
C[C@@H]1NC(=O)[C@@H](CCCCN)NC(=O)[C@H](CCC(N)=O)NC(=O)[C@@H](CCCN=C(N)N)NC(=O)[C@@H]2CCCN2C1=O											9.68	
C[C@@H]1NC(=O)[C@@H](CCCCN)NC(=O)CNC(=O)[C@@H](CCCN=C(N)N)NC(=O)[C@@H]2CCCN2C1=O											11.86	Activity (Rattus norvegicus [12]): 18.88 mg; Activity (Rattus norvegicus [13]): 17.31 mg

More lines, main results first:

metabolised at 64 h [1] [%]	metabolised at 64 h [2] [%]	metabolised at 84 h [3] [%]	metabolised at 84 h [4] [%]	metabolised at 2 h [6] [%]	metabolised at 1 h [7] [%]	metabolised at 2 h [8] [%]	metabolised at 1 h [9] [%]	metabolised at 8 h [10] [%]	metabolised at 8 h [11] [%]	Structure (SMILES)	Activity (Rattus norvegicus [5]) [mg]	other results
0	0	20	25							C[C@@H]1NC(=O)[C@H](CCCCN)NC(=O)[C@H](CCC(N)=O)NC(=O)[C@H](CCCN=C(N)N)NC(=O)[C@@H]2CCCN2C1=O		
0	0	38	40							C[C@@H]1NC(=O)[C@H](CCCN=C(N)N)NC(=O)[C@@H]2CCCN2C(=O)[C@H](C)NC(=O)[C@H](CCCCN)NC1=O		
0	0	35	30							C[C@@H]1NC(=O)[C@H](CCCCN)NC(=O)[C@H](CCCCN)NC(=O)[C@H](CCCN=C(N)N)NC(=O)[C@@H]2CCCN2C1=O		
				70	50	80	30	96	95	C[C@H](NC(=O)[C@@H]1CCCN1C(=O)[C@H](CCCN=C(N)N)NC(=O)[C@@H](N)CCCCN)C(=O)N[C@@H](CCCCN)C(=O)O (H-KRPAK-OH)	0.28	
				77	56	75	25	98	93	C[C@H](NC(=O)[C@@H]1CCCN1C(=O)[C@H](CCCN=C(N)N)NC(=O)CN)C(=O)N[C@@H](CCCCN)C(=O)O (H-GRPAK-OH)	9.31	Activity (Rattus norvegicus [12]): 16.81 mg; Activity (Rattus norvegicus [13]): 13.17 mg
